In the array DNA melting data of Ke et al. (doi:10.1101/2024.01.08.574731) one finds folding enthalpy and Tm data, which are given here for 56 sequences.

The nature of data set [1]: folding enthalpy; higher = less favourable; fluorescence melt of hairpins on a sequencing array, two-state fit. The conditions noted are these: sodium 0.088 M. The essentials:
(§1)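 Folding enthalpy and melting temperature come from bootstrapped two-state fits to Cy3 fluorescence of library hairpins carrying annealed Cy3 and quencher oligos on a sequenced MiSeq flow cell. Imaging was done in 50 mM Na-HEPES pH 8.0, 25 mM NaCl, stepping by 2.5 °C up to 60 °C, and signals were normalised to pre-quench Cy3 and to control constructs. Results of four replicates were combined by inverse variance, and fitted temperatures were raised by 9.35 °C to match UV melts.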

Data set [2] can be described thus: melting temperature; fluorescence melt of hairpins on a sequencing array, two-state fit, raised by 9.35 °C to match UV melts. The conditions noted are these: sodium 0.088 M. The method in brief:
as §1

In the case of GTGTCGGGAAACTGACGC (.(((.(....).))).), the folding enthalpy in data set [1] is -24.5 kcal/mol. For the same sequence, the Tm in data set [2] amounted to 45.5 °C.

GACACCGAAAGGTTGGTC ((((((....)))..))): the folding enthalpy in data set [1] is -16.6 kcal/mol. Also, the Tm in data set [2] was determined as 40.8 °C.

GTTAGCGGAAACGCTAGC (.(((((....))))).): the folding enthalpy in data set [1] is -16.1 kcal/mol. Besides, the Tm in data set [2] amounted to 49.3 °C.

GATCAATAAATTGATC ((((((....)))))): the folding enthalpy in data set [1] is -30.7 kcal/mol. The Tm in data set [2] was found to be 42.8 °C.

For the sequence GACCCTGGAAACGGGGTC (((((.(....).))))), in data set [1], the folding enthalpy was -40.3 kcal/mol. Besides, the Tm in data set [2] was determined as 57.6 °C.

For the sequence GCGTATTACGC ((((...)))), the folding enthalpy in data set [1] was -25 kcal/mol. Also, in data set [2], the Tm is 54 °C.

As to GCGCCCGTGCGC ((((....)))), the folding enthalpy in data set [1] is -10.3 kcal/mol. In data set [2], the Tm turned out to be 66.5 °C.

On to GCGAGGCCTCGC ((((....)))), for which the folding enthalpy in data set [1] was -46 kcal/mol. Also, the Tm in data set [2] was 62.8 °C.

Regarding GGGAGGTCGAAAGACCCC (((..(((....)))))), the folding enthalpy in data set [1] is -14.4 kcal/mol. In addition, the Tm in data set [2] stood at 54.5 °C.

For GGCGGCGAAAGCCCTGCC ((((((....)))..))), in data set [1], the folding enthalpy was -20.1 kcal/mol. In data set [2], the Tm is 53.6 °C.

In the case of GCTTAGACGAAAGTCAGC (((..(((....)))))), the folding enthalpy in data set [1] is -18.2 kcal/mol. Besides, the Tm in data set [2] was found to be 41.6 °C.

For GATCGCCAGGCGATC ((((((...)))))), in data set [1], the folding enthalpy is -35.1 kcal/mol. Also, the Tm in data set [2] was found to be 67.1 °C.

In the case of GATCATTCCAATGATC ((((((....)))))), the folding enthalpy in data set [1] was -33.9 kcal/mol. Also, in data set [2], the Tm was determined as 50.4 °C.

As to GACTGGGGAAACCCGGTC (((.(((....))).))), the folding enthalpy in data set [1] was -41.7 kcal/mol. The Tm in data set [2] turned out to be 54.1 °C.

Regarding GTCAGGGGAAACTCTGAC (((((.(....).))))), the folding enthalpy in data set [1] is -33.4 kcal/mol. Also, the Tm in data set [2] is 48.9 °C.

As to GTTCTTCGAAAGAACAAC (((.(((....))).))), the folding enthalpy in data set [1] was -14.9 kcal/mol. In data set [2], the Tm worked out at 32 °C.

With GATCGGTCTCCCGATC ((((((....)))))), in data set [1], the folding enthalpy is -41 kcal/mol. Also, the Tm in data set [2] is 56.1 °C.

In the case of GATCGTCGTGACGATC ((((((....)))))), the folding enthalpy in data set [1] was -50 kcal/mol. For the same sequence, in data set [2], the Tm stood at 63.4 °C.

For GTCCCCCGAAAGGGGAC (((.(((....)))))), the folding enthalpy in data set [1] is -19.9 kcal/mol. Further, in data set [2], the Tm was found to be 67.2 °C.

With GGGTGCGGAAACGTACCC ((((.((....)).)))), in data set [1], the folding enthalpy is -41.5 kcal/mol. Also, in data set [2], the Tm turned out to be 61.2 °C.

As to GAAGGCGAAAGCCGTTTC ((((((....)))..))), the folding enthalpy in data set [1] is -10.9 kcal/mol. In addition, the Tm in data set [2] worked out at 39 °C.

On to GTAGACGAAAGTCGTTAC ((((((....)))..))), for which, in data set [1], the folding enthalpy was -11 kcal/mol. Moreover, the Tm in data set [2] was 34.6 °C.

For the sequence GCAGTACGAAAGTAGTGC (((.(((....))).))), the folding enthalpy in data set [1] is -47 kcal/mol. For the same sequence, the Tm in data set [2] amounted to 57.6 °C.

As for GTAGGTCGAAAGACTTAC (((.(((....))).))), the folding enthalpy in data set [1] is -27.3 kcal/mol. For the same sequence, the Tm in data set [2] was determined as 47.9 °C.

In the case of GGGCCGCGAAAGCGACCC (((.(((....))).))), the folding enthalpy in data set [1] is -29.7 kcal/mol. Besides, the Tm in data set [2] stood at 68.8 °C.

On to GTTGGAGGAAACTCCGAC ((.((((....)))).)), for which, in data set [1], the folding enthalpy is -40.7 kcal/mol. Further, the Tm in data set [2] was 52.8 °C.

For the sequence GATCAGACGCTGATC ((((((...)))))), in data set [1], the folding enthalpy is -34.2 kcal/mol. In data set [2], the Tm stood at 47.7 °C.

Regarding GGCACTCGAAAGAGCGCC (((.(((....))).))), the folding enthalpy in data set [1] was -53 kcal/mol. Also, the Tm in data set [2] is 59.3 °C.

As to GAATTGACGAAAGTCTTC (((..(((....)))))), the folding enthalpy in data set [1] was -11.6 kcal/mol. Also, the Tm in data set [2] turned out to be 29.6 °C.

With GATCAATAGTTGATC ((((((...)))))), the folding enthalpy in data set [1] is -26.2 kcal/mol. Further, the Tm in data set [2] was found to be 40.5 °C.

GTCTCCGGAAACGGAGGC (.(((((....))))).): the folding enthalpy in data set [1] was -25.2 kcal/mol. Also, the Tm in data set [2] was found to be 61.7 °C.

With GCACCCGAAAGGGTCTGC ((((((....)))..))), the folding enthalpy in data set [1] was -13.3 kcal/mol. Also, the Tm in data set [2] came out at 49.1 °C.

Take GCCACGCGAAAGCCTAGC ((.(.((....)).).)): the folding enthalpy in data set [1] is -6.53 kcal/mol. Moreover, the Tm in data set [2] is 14.4 °C.

Turning to GTTGGCGGAAACGTCAAC ((((.((....)).)))), in data set [1], the folding enthalpy is -36.7 kcal/mol. Besides, the Tm in data set [2] was 56.8 °C.

As to GTGTTGACGAAAGTCCAC (((..(((....)))))), in data set [1], the folding enthalpy is -19.6 kcal/mol. In addition, the Tm in data set [2] is 41.6 °C.

For GCAGATCCGAAAGGATGC (((..(((....)))))), the folding enthalpy in data set [1] was -16.3 kcal/mol. The Tm in data set [2] was found to be 45.2 °C.

On to GATCCTGCCGAGGATC ((((((....)))))), for which the folding enthalpy in data set [1] is -32.1 kcal/mol. For the same sequence, the Tm in data set [2] came out at 53 °C.

In the case of GAAACGGGAAACTGTTTC (((((.(....).))))), in data set [1], the folding enthalpy is -27.5 kcal/mol. The Tm in data set [2] is 44.9 °C.

On to GCTCCGGGAAACTGGAGC (((((.(....).))))), for which the folding enthalpy in data set [1] was -45.7 kcal/mol. Moreover, the Tm in data set [2] came to 60.1 °C.

For GCCTCCGAAAGGAGTGGC ((((((....)))..))), the folding enthalpy in data set [1] is -17.1 kcal/mol. In data set [2], the Tm turned out to be 50.3 °C.

Consider GATCCAAGCTGGATC ((((((...)))))), for which the folding enthalpy in data set [1] is -28.8 kcal/mol. The Tm in data set [2] was found to be 50.5 °C.

For the sequence GATTTAGAAATAAATC ((((((....)))))), the folding enthalpy in data set [1] is -18.8 kcal/mol. Besides, in data set [2], the Tm turned out to be 34.4 °C.

For the sequence GATCCCGCTTGGGATC ((((((....)))))), the folding enthalpy in data set [1] was -46.9 kcal/mol. The Tm in data set [2] is 59.5 °C.

Take GACAGGCGAAAGCCGGTC (((.(((....))).))): in data set [1], the folding enthalpy is -25.9 kcal/mol. Further, the Tm in data set [2] amounted to 67.1 °C.

For the sequence GGATGAGGAAACTCGTTC (.(.(((....))).).), the folding enthalpy in data set [1] is -15.8 kcal/mol. The Tm in data set [2] is 28.3 °C.

For the sequence GATCGAGTTTTCGATC ((((((....)))))), the folding enthalpy in data set [1] was -41.8 kcal/mol. Moreover, the Tm in data set [2] worked out at 54.2 °C.

For GATCGACGTATCGATC ((((((....)))))), in data set [1], the folding enthalpy is -56.4 kcal/mol. Further, the Tm in data set [2] is 51.2 °C.

As for GATCACCTTTGTGATC ((((((....)))))), the folding enthalpy in data set [1] is -42.4 kcal/mol. Besides, in data set [2], the Tm is 55 °C.

On to GATCCCCTCCGGGATC ((((((....)))))), for which the folding enthalpy in data set [1] is -36 kcal/mol. In addition, the Tm in data set [2] came to 58.4 °C.

Turning to GCCTAGCGAAAGCCAGGC ((((.((....)).)))), the folding enthalpy in data set [1] was -29.4 kcal/mol. For the same sequence, in data set [2], the Tm came out at 62.2 °C.

GATCACGATTGTGATC ((((((....)))))): in data set [1], the folding enthalpy is -33.2 kcal/mol. The Tm in data set [2] was determined as 56.6 °C.

On to GTGCGTGGAAACACGCGC (.(((((....))))).), for which the folding enthalpy in data set [1] is -18 kcal/mol. For the same sequence, the Tm in data set [2] came to 65.9 °C.

Consider GGTGTAGGAAACTATACC (((.(((....))).))), for which, in data set [1], the folding enthalpy was -32 kcal/mol. Also, in data set [2], the Tm amounted to 42.4 °C.

GATCTGATCACAGATC ((((((....)))))): the folding enthalpy in data set [1] is -36.8 kcal/mol. The Tm in data set [2] came to 50.4 °C.

Regarding GGTCGTCGAAAGACCACC (((.(((....))).))), in data set [1], the folding enthalpy was -19.8 kcal/mol. Also, in data set [2], the Tm came to 45.9 °C.

As to GATCAAAACATTGATC ((((((....)))))), the folding enthalpy in data set [1] was -31.7 kcal/mol. In addition, the Tm in data set [2] worked out at 42.3 °C.
